Hit rate of the full screen: of about 20,000 compounds, about 25 (0.1%) were called active. The entries come from a sample that favours actives as a whole. A number with no mark means an inactive call.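 The calls were made as follows: active = mean replicate protection from cytokine-induced ATP loss at least 50% and at least 75% of replicates each reaching 50%; inconclusive = meets only one of the two criteria, mean or replicate share; inactive = fails both the mean and replicate share criteria.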

A short description of the assay: preservation of ATP in cytokine-treated beta cells – cell-based, ATP luminescence, single point, primary screen (AID 488910). The settings on record: INS-1E cytokine-induced death, 48 h, at 10 µM, hits give high values, normalised: neutral wells 0, positive control 100. Put shortly: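 assay system = INS-1E rat insulinoma cells | amount = 8000 cells per well | medium = phenol-red-free RPMI with 5% fetal bovine serum | doses = one compound concentration, pin transfer | timing = 48 h cytokine plus compound treatment, 10 min reagent incubation | also added = IL-1β, TNF-α and IFN-γ cytokine mix | signal = CellTiter-Glo luminescence measuring cellular ATP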
On to `Cc1noc(C)c1NC(=O)N(C)C[C@@H]1Oc2ccc(NS(=O)(=O)c3ccc(Cl)cc3)cc2C(=O)N([C@@H](C)CO)C[C@H]1C`, for which the protection from cytokine-induced ATP loss was 5.78%. For `CNC[C@H]1Oc2ccc(NC(=O)C3CCCCC3)cc2C(=O)N([C@H](C)CO)C[C@@H]1C`, the protection from cytokine-induced ATP loss was 1.62%. Then `Cc1ccc(S(=O)(=O)Nc2ccc3c(c2)C(=O)N([C@H](C)CO)C[C@H](C)[C@@H](CN(C)C(=O)Nc2ccc4c(c2)OCO4)OCCCC[C@@H](C)O3)cc1`, with -3.08%; and `C[C@@H]1CN([C@@H](C)CO)C(=O)c2cc(NC(=O)CCCN(C)C)ccc2O[C@H]1CN(C)Cc1ccccc1`, with -3.08%. Then `C[C@H](CO)N1C[C@H](C)[C@H](CN(C)C(=O)Nc2cccc3ccccc23)Oc2ccc(NS(C)(=O)=O)cc2C1=O`, with 4.67%. As for `CC(C)NC(=O)Nc1cccc2c1O[C@H](CN(C)S(=O)(=O)c1cccs1)[C@@H](C)CN([C@H](C)CO)C2=O`, the protection from cytokine-induced ATP loss was 5.81%.

As for `Cc1ccc(S(=O)(=O)Nc2ccc3c(c2)C(=O)N([C@H](C)CO)C[C@H](C)[C@H](CN(C)Cc2ccccc2)OCCCC[C@@H](C)O3)cc1`, the protection from cytokine-induced ATP loss was -2.3%. For `CC(C)NC(=O)Nc1ccc2c(c1)C(=O)N([C@@H](C)CO)C[C@@H](C)[C@H](CN(C)C(=O)NC1CCCCC1)O2`, the protection from cytokine-induced ATP loss was 4.32%. Consider `Cc1noc(C)c1NC(=O)Nc1ccc2c(c1)C(=O)N([C@@H](C)CO)C[C@@H](C)[C@@H](CN(C)CC1CCCCC1)O2`, for which the protection from cytokine-induced ATP loss is 3.33%.

As for `C[C@H]1CN([C@@H](C)CO)C(=O)c2cccc(NC(=O)C3CCOCC3)c2O[C@H]1CN(C)S(C)(=O)=O`, the protection from cytokine-induced ATP loss is 10.3%. Then `C[C@@H]1CN([C@H](C)CO)C(=O)c2cccc(NC(=O)Nc3ccc4c(c3)OCO4)c2O[C@@H]1CN(C)Cc1ccccc1`, with -9.92%; and `C[C@@H]1CN([C@H](C)CO)C(=O)c2cc(NS(=O)(=O)c3cn(C)cn3)ccc2O[C@H]1CN(C)S(=O)(=O)c1ccc(Cl)cc1`, with 0.346%; and `COc1ccc(NC(=O)Nc2ccc3c(c2)C(=O)N([C@@H](C)CO)C[C@@H](C)[C@H](CN(C)Cc2ccc(Cl)c(Cl)c2)O3)cc1`, with -22.1%. Then `C[C@H](CO)N1C[C@H](C)[C@@H](CN(C)Cc2ccc3c(c2)OCO3)Oc2c(cccc2N(C)C)C1=O`, with -11%; and `C[C@H](CO)N1C[C@H](C)[C@H](CN(C)Cc2ccccc2)Oc2ccc(NC(=O)Cc3ccccc3)cc2C1=O`, with 0.0546%. For the compound `Cc1ccc(S(=O)(=O)N(C)C[C@@H]2Oc3c(NS(=O)(=O)c4ccc(F)cc4)cccc3C(=O)N([C@@H](C)CO)C[C@H]2C)cc1`, the protection from cytokine-induced ATP loss was 15.4%. On to `Cc1ccc(S(=O)(=O)N(C)C[C@@H]2Oc3c(NS(C)(=O)=O)cccc3C(=O)N([C@@H](C)CO)C[C@H]2C)cc1`, for which the protection from cytokine-induced ATP loss is -1.18%. As for `COc1ccc(NC(=O)N(C)C[C@H]2Oc3ccc(N(C)C)cc3C(=O)N([C@@H](C)CO)C[C@H]2C)cc1`, the figure is 3.7%; as for `C[C@@H]1CN([C@@H](C)CO)C(=O)c2cc(NC(=O)CCN3CCOCC3)ccc2O[C@H]1CN(C)C(=O)NC1CCCCC1`, 5.18%; as for `Cc1noc(C)c1S(=O)(=O)Nc1ccc2c(c1)C(=O)N([C@@H](C)CO)C[C@@H](C)[C@H](CN(C)Cc1ccc(-c3ccccc3)cc1)O2`, -8.15%. For the compound `C[C@@H]1CN([C@@H](C)CO)C(=O)Cc2cc(NS(=O)(=O)c3cccs3)ccc2O[C@@H]1CN(C)C(=O)Nc1ccc(C(F)(F)F)cc1`, the protection from cytokine-induced ATP loss was -9.39%. On to `COc1ccc(NC(=O)N(C)C[C@@H]2Oc3ccc(NC(=O)Cn4cnnn4)cc3C(=O)N([C@H](C)CO)C[C@@H]2C)cc1`, for which the protection from cytokine-induced ATP loss is 6.28%. Then `C[C@@H]1CN([C@@H](C)CO)C(=O)Cc2cc(NS(=O)(=O)c3cccs3)ccc2O[C@@H]1CN(C)S(=O)(=O)c1ccc(F)cc1`, with 4.38%. Then `COc1ccc(NC(=O)N(C)C[C@H]2Oc3ccc(N(C)C)cc3C(=O)N([C@H](C)CO)C[C@H]2C)cc1`, with 1.38%; and `COc1ccc(CN(C)C[C@H]2Oc3c(NS(=O)(=O)c4ccccc4)cccc3C(=O)N([C@@H](C)CO)C[C@H]2C)cc1`, with 2.69%. As for `C[C@@H]1CN([C@H](C)CO)C(=O)c2cccc(NS(=O)(=O)c3ccc(Cl)cc3)c2O[C@H]1CN(C)Cc1ccc(C(F)(F)F)cc1`, the figure is 6.19%; as for `Cc1noc(C)c1NC(=O)N(C)C[C@H]1Oc2ccc(NC(=O)C3CCCCC3)cc2CC(=O)N([C@@H](C)CO)C[C@H]1C`, 4.09%; as for `C[C@H](CO)N1C[C@H](C)[C@@H](CN(C)S(=O)(=O)c2ccccc2)Oc2c(NC(=O)c3ccc(-c4nccs4)cc3)cccc2C1=O`, 5.11%. `Cc1ccc(S(=O)(=O)Nc2ccc3c(c2)C(=O)N([C@@H](C)CO)C[C@H](C)[C@H](CN(C)C(=O)Nc2ccc(C(F)(F)F)cc2)O3)cc1`: the protection from cytokine-induced ATP loss was -7.22%. With `CC(C)NC(=O)Nc1ccc2c(c1)CC(=O)N([C@H](C)CO)C[C@@H](C)[C@@H](CN(C)C(=O)Nc1ccc3c(c1)OCO3)O2`, the protection from cytokine-induced ATP loss is 9.22%. Consider `Cc1noc(C)c1S(=O)(=O)N(C)C[C@@H]1Oc2c(NS(=O)(=O)c3cn(C)cn3)cccc2C(=O)N([C@@H](C)CO)C[C@H]1C`, for which the protection from cytokine-induced ATP loss is 4.74%. `C[C@H]1CN([C@@H](C)CO)C(=O)c2cccc(NC(=O)Nc3ccc(C(F)(F)F)cc3)c2O[C@@H]1CN(C)Cc1ccccc1`: the protection from cytokine-induced ATP loss is -19.3%. On to `C[C@H]1CN([C@@H](C)CO)C(=O)c2cccc(NS(=O)(=O)c3cn(C)cn3)c2O[C@@H]1CN(C)C(=O)Nc1ccc(F)cc1`, for which the protection from cytokine-induced ATP loss is 11.3%. `COc1ccc(NC(=O)Nc2ccc3c(c2)CC(=O)N([C@@H](C)CO)C[C@H](C)[C@@H](CN(C)S(=O)(=O)c2cn(C)cn2)O3)cc1`: the protection from cytokine-induced ATP loss is 14.9%.

Regarding `C[C@H](CO)N1C[C@H](C)[C@@H](CN(C)C(=O)Nc2ccccc2)Oc2c(NC(=O)CCCCCC(=O)Nc3ccccc3N)cccc2C1=O`, the protection from cytokine-induced ATP loss was 4.22%. As for `C[C@@H]1CN([C@H](C)CO)C(=O)c2cccc(NS(=O)(=O)c3ccc(F)cc3)c2O[C@@H]1CN(C)C(=O)Nc1ccc(C(F)(F)F)cc1`, the figure is -38%.

`Cc1cccc(CN(C)C[C@H]2OCc3cn(nn3)CCCC(=O)N([C@@H](C)CO)C[C@H]2C)c1`: the protection from cytokine-induced ATP loss is -2.7%. As to `C[C@@H]1CN([C@@H](C)CO)C(=O)Cc2cc(NC(=O)Nc3ccc(F)cc3)ccc2O[C@@H]1CN(C)S(=O)(=O)c1ccccc1`, the protection from cytokine-induced ATP loss is 13.1%.

Consider `C[C@H]1CN([C@@H](C)CO)C(=O)c2cccc(NC(=O)c3ccncc3)c2O[C@@H]1CN(C)C`, for which the protection from cytokine-induced ATP loss was 7.37%. Then `Cc1noc(C)c1S(=O)(=O)Nc1ccc2c(c1)CC(=O)N([C@H](C)CO)C[C@H](C)[C@H](CN(C)S(=O)(=O)c1cn(C)cn1)O2`, with 15.3%; and `C[C@H]1CN([C@@H](C)CO)C(=O)Cc2cc(NC(=O)Nc3ccc(C(F)(F)F)cc3)ccc2O[C@@H]1CN(C)S(=O)(=O)c1ccc(Cl)cc1`, with -4.37%. Then `CC(C)NC(=O)N(C)C[C@H]1Oc2ccc(NS(C)(=O)=O)cc2CC(=O)N([C@@H](C)CO)C[C@@H]1C`, with 2.48%; and `C[C@@H]1CN([C@@H](C)CO)C(=O)c2cccc(NS(=O)(=O)c3cccs3)c2O[C@H]1CN(C)Cc1ccncc1`, with 4.56%. As for `C[C@@H]1CN([C@@H](C)CO)C(=O)c2cccc(NS(=O)(=O)c3ccc(F)cc3)c2O[C@H]1CN(C)S(=O)(=O)c1cccs1`, the protection from cytokine-induced ATP loss was 2.23%. Turning to `C[C@@H]1CN([C@H](C)CO)C(=O)Cc2cc(NS(=O)(=O)c3cn(C)cn3)ccc2O[C@@H]1CN(C)C(=O)Nc1ccccc1`, the protection from cytokine-induced ATP loss was 10.7%. Then `COc1ccc(NC(=O)N(C)C[C@H]2Oc3ccc(NC(=O)NC(C)C)cc3CC(=O)N([C@H](C)CO)C[C@H]2C)cc1`, with 14%. On to `Cc1noc(C)c1NC(=O)Nc1ccc2c(c1)CC(=O)N([C@H](C)CO)C[C@@H](C)[C@@H](CN(C)Cc1ccc(C(F)(F)F)cc1)O2`, for which the protection from cytokine-induced ATP loss was 10.5%.

With `C[C@H](CO)N1C[C@H](C)[C@H](CN(C)S(C)(=O)=O)Oc2c(NC(=O)c3ccc(-c4nccs4)cc3)cccc2C1=O`, the protection from cytokine-induced ATP loss was -1.51%.

In the case of `C[C@H](CO)N1C[C@H](C)[C@H](CN(C)Cc2ccccc2)Oc2ccc(NC(=O)CCCCCC(=O)Nc3ccccc3N)cc2C1=O`, the protection from cytokine-induced ATP loss is -0.781%.

Turning to `Cc1noc(C)c1NC(=O)Nc1cccc2c1O[C@H](CN(C)C(=O)Nc1ccccc1)[C@@H](C)CN([C@H](C)CO)C2=O`, the protection from cytokine-induced ATP loss was 6.69%.

`C[C@@H]1CN([C@@H](C)CO)C(=O)c2cc(NC(=O)Nc3cccc4ccccc34)ccc2O[C@@H]1CN(C)C(=O)Nc1cccc2ccccc12`: the protection from cytokine-induced ATP loss is -6.66%.

With `C[C@@H]1CN([C@@H](C)CO)C(=O)c2cccc(NC(=O)C3CC3)c2O[C@@H]1CN(C)Cc1ccccc1`, the protection from cytokine-induced ATP loss is 1.55%. As for `C[C@@H]1CN([C@H](C)CO)C(=O)c2cccc(NC(=O)Nc3ccc4c(c3)OCO4)c2O[C@H]1CN(C)S(=O)(=O)c1ccc(Cl)cc1`, the figure is -2.56%. For `C[C@H]1CN([C@@H](C)CO)C(=O)c2cccc(NC(=O)Nc3ccccc3)c2O[C@H]1CN(C)C(=O)Nc1cccc2ccccc12`, the protection from cytokine-induced ATP loss is 6.53%. Take `Cc1noc(C)c1NC(=O)N(C)C[C@H]1OCCCC[C@@H](C)Oc2ccc(NC(=O)NC(C)C)cc2C(=O)N([C@H](C)CO)C[C@@H]1C`: the protection from cytokine-induced ATP loss was -5.7%. Then `COc1ccc(NC(=O)Nc2ccc3c(c2)C(=O)N([C@H](C)CO)C[C@H](C)[C@@H](CN(C)C(=O)Nc2ccc4c(c2)OCO4)O3)cc1`, with 3.11%; and `COc1ccc(NC(=O)N(C)C[C@@H]2Oc3c(NC(=O)C4CCOCC4)cccc3C(=O)N([C@H](C)CO)C[C@@H]2C)cc1`, with 5.6%; and `C[C@H](CO)N1C[C@H](C)[C@H](CN(C)C)Oc2ccc(NC(=O)c3ccncc3)cc2CC1=O`, with 2%.

The values above are taken from PubChem BioAssay AID488910 (Broad Institute, 2010).
